Measurements of several laboratories.
Compare with care: the assays were run in different laboratories. pEC50, pIC50: −log10 of the molar value.

| Compound | tested on | test | system | setting | measurement | result |
| --- | --- | --- | --- | --- | --- | --- |
| O=C(/C=C/c1cn(Cc2cn(-c3ccnc4cc(Cl)ccc34)nn2)c2ccccc12)c1ccc(F)cc1 | Plasmodium falciparum | parasite growth, SYBR Green | 3D7 | 5 µM, blood stage | inhibition | 15.8% |
| Cn1cc2c3c1C(=O)C(NCCc1ccc(O)cc1)=CC3=[N+](C)CC2 | Plasmodium falciparum | parasite growth, SYBR Green | DD2 | blood stage | pIC50 | 7.32 |
| C=CC(=O)NC1CCN(c2ncc3ncnc(Nc4ccc(Oc5ccc6c(c5)ncn6C)c(C)c4)c3n2)CC1 | MDA-MB-453 | cell growth or viability | – | – | pEC50 | 7.45 |
| CC1CCN(C(=O)/C=C/c2nn(CC3CCCC3)c3ncnc(N)c23)CC1 | FLO-1 | cell growth or viability, resazurin | – | 5 days | pEC50 | < 4.52 |
| COC1=CC2=[N+](C)CCc3c[nH]c(c32)C1=O | Plasmodium falciparum | parasite growth, SYBR Green | DD2 | blood stage | pIC50 | 5.79 |
| CNc1ncc2c(/C=C/C(=O)N3CCC(O)CC3)nn(CC3CCCC3)c2n1 | FLO-1 | cell growth or viability, resazurin | – | 5 days | pEC50 | < 4.52 |
| O=C(NO)c1ccc(CNc2nc3cccc(-c4ccc5c(c4)OCO5)n3n2)cc1 | COLO 205 | cell growth or viability, SRB | – | – | GI50 | 0.63 µM |
| COc1cccc(C(=O)/C=C/c2cn(Cc3cn(-c4ccnc5cc(Cl)ccc45)nn3)c3ccccc23)c1 | Plasmodium falciparum | parasite growth, SYBR Green | 3D7 | 5 µM, blood stage | inhibition | 2.88% |
| CNc1ncc2c(/C=C/C(=O)N3CCC(OC)CC3)nn(CC3CCCCC3)c2n1 | FLO-1 | cell growth or viability, resazurin | – | 5 days | pEC50 | 5.15 |
| O=C(/C=C/c1cn(Cc2cn(-c3ccnc4cc(Cl)ccc34)nn2)c2ccccc12)c1cc(OCc2ccccc2)cc(OCc2ccccc2)c1 | Plasmodium falciparum | parasite growth, SYBR Green | 3D7 | 10 µM, blood stage | inhibition | 49% |
| O=C1C=C2NCCc3c[nH]c(c32)C1=O | Plasmodium falciparum | parasite growth, SYBR Green | DD2 | blood stage | pIC50 | 4.63 |
| O=C(/C=C/c1cn(Cc2cn(-c3ccnc4cc(Cl)ccc34)nn2)c2ccccc12)c1ccc([N+](=O)[O-])cc1 | Plasmodium falciparum | parasite growth, SYBR Green | 3D7 | 5 µM, blood stage | inhibition | 3.86% |
| COC(=O)/C=C/c1nn(CC2CCCC2)c2ncnc(N)c12 | FLO-1 | cell growth or viability, resazurin | – | 5 days | pEC50 | < 4.52 |
